Measured values published in ChEMBL document CHEMBL1149387, “Novel potent hepatitis C virus NS3 serine protease inhibitors derived from proline-based macrocycles” (J Med Chem, 2006).
Numbered stars: 1 amine (or outer) side, 2 acyl side, 3 side chain; on linkers, the order of the positions; unused ones are H or OH. Square brackets hold non-standard residues; d marks the D form. Peptide text beside a SMILES is read from it. * marks the point of attachment. Hyp = O=C(O)[C@@H]1C[C@@H](O)CN1; X1 = CCCC(N[*:1])C(=O)C(=O)[*:2]; Chg = N[C@H](C(=O)O)C1CCCCC1; Phg = N[C@H](C(=O)O)c1ccccc1; Boc = CC(C)(C)OC(=O)*; tBu = CC(C)(C)*

Legend:
NS3 = NS3 (Hepatitis C virus, UniProt A3EZJ3); assay: Inhibitory activity against HCV NS3 protease; design: species or system Hepacivirus hominis
NS3, sequence (A3EZJ3 whole entry): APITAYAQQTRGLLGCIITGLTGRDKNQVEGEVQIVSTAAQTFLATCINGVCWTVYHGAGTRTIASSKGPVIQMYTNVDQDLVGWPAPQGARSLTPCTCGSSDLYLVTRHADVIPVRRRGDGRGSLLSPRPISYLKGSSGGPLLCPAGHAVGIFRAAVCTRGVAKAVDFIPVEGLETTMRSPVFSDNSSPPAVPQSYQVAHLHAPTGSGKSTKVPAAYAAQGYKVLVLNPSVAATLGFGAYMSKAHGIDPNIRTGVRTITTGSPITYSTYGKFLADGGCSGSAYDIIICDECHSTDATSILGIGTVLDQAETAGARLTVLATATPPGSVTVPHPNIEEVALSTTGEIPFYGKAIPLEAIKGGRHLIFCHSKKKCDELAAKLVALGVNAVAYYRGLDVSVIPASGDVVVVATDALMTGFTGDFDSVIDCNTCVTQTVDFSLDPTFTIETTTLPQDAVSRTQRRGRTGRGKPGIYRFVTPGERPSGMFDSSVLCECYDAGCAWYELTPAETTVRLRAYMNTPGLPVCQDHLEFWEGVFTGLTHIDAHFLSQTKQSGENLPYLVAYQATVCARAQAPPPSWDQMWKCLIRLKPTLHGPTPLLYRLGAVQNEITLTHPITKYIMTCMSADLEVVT
Procedure, shortened: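 Continuous assay with a single-chain NS3 serine protease carrying tethered NS4A. Values are reported as Ki*, the equilibrium constant that reflects the reversible covalent bond formed between the inhibitor ketone and the active-site serine, plus other enzyme–inhibitor contacts. Most inhibitors were tested as an inseparable mixture of two diastereomers at the P1 R-centre.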

Hepatitis C virus = assay: Inhibition of HCV replication in a cellular replicon assay; type: functional, organism-based, Hepacivirus hominis
[1] = AUC in iv dosed rat; type: ADME, organism-based; conditions: plasma
[2] = AUC in sc dosed rat; type: ADME, organism-based; conditions: plasma
[3] = AUC in orally dosed rat; type: ADME, organism-based; conditions: plasma, po
[4] = Oral bioavailability in rat; type: ADME, organism-based; conditions: in vivo
[5] = Selectivity for HNE over HCV NS3 protease
[6] = Bioavailability in sc dosed rat; type: ADME, organism-based; conditions: in vivo

`CCCC(NC(=O)[C@@H]1C[C@@H]2CN1C(=O)[C@H](C1CCCCC1)NC(=O)Cc1cccc(c1)OCCCO2)C(=O)C(=O)NCC(=O)N[C@H](CO)c1ccccc1` (some centres not stated) showed a Ki (NS3) of 0.06 µM.
For `CCCC(NC(=O)[C@@H]1C[C@@H]2CN1C(=O)[C@H](C(C)C)NC(=O)Cc1cccc(c1)OCCC(C)(C)O2)C(=O)C(=O)NCC(=O)N[C@H](C(=O)N(C)C)c1ccccc1` (some centres not stated), the Ki (NS3) was 0.019 µM.
`CCCC(NC(=O)[C@@H]1C[C@@H]2CN1C(=O)[C@H](C(C)CC)NC(=O)Cc1cccc(c1)OCCC(C)(C)O2)C(=O)C(=O)NCC(=O)N[C@H](C(=O)N(C)C)c1ccccc1` (some centres not stated) showed a Ki (NS3) of 0.07 µM.
`CCC[C@H](NC(=O)[C@@H]1C[C@@H]2CN1C(=O)[C@H](C1CCCCC1)NC(=O)Cc1cccc(c1)OCCCO2)C(=O)C(=O)NCC(=O)N[C@H](C(=O)N(C)C)c1ccccc1` showed a Ki (NS3) of 0.008 µM, an IC50 (Hepatitis C virus) of 0.4 µM and an AUC [1] of 23.1 µM·h. The AUC [2] was 41.6 µM·h, the AUC [3] was 1.5 µM·h and the bioavailability [4] was 3%. The Ratio Ki [5] was 46 and the bioavailability [6] was 90%.
With `CCCC(NC(=O)[C@@H]1C[C@@H]2CN1C(=O)[C@H](C1CCCCC1)NC(=O)Cc1cccc(c1)OCCC(C)(C)O2)C(=O)C(=O)NCC(=O)N[C@H](C(=O)OC(C)(C)C)c1ccccc1` (some centres not stated) the Ki (NS3) was 0.016 µM.
With `CCCC(NC(=O)[C@@H]1C[C@@H](OC(C)(C)C)CN1C(=O)[C@@H](NC(=O)OC(C)(C)C)C1CCCCC1)C(=O)C(=O)NCC(=O)N[C@H](C(N)=O)c1ccccc1` (some centres not stated) (Boc-[Chg][Hyp](tBu)[X1]G[Phg]-NH2) the Ki (NS3) was 0.22 µM.
For `CCCC(NC(=O)[C@@H]1C[C@@H]2CN1C(=O)[C@H](C1CCCCC1)NC(=O)Cc1cccc(c1)OCCC(C)(C)O2)C(=O)C(=O)NCC(=O)O` (some centres not stated), the Ki (NS3) was 0.72 µM.
For `CCCC(NC(=O)[C@@H]1C[C@@H]2CN1C(=O)[C@H](C1CCCCC1)NC(=O)Cc1cccc(c1)OCCC(C)(C)O2)C(=O)C(=O)NCC(=O)OCc1ccccc1` (some centres not stated), the Ki (NS3) was 0.088 µM.
For `CCCC(NC(=O)[C@@H]1C[C@@H]2CN1C(=O)[C@H](c1ccccc1)NC(=O)Cc1cccc(c1)OCCC(C)(C)O2)C(=O)C(=O)NCC(=O)N[C@H](C(=O)N(C)C)c1ccccc1` (some centres not stated), the Ki (NS3) was 0.046 µM.
`CCCC(NC(=O)[C@@H]1C[C@@H]2CN1C(=O)[C@H](C1CCCCC1)NC(=O)Cc1cccc(c1)OCCCO2)C(=O)C(=O)NCC(=O)N[C@H](C#N)c1ccccc1` (some centres not stated) gave a Ki (NS3) of 0.31 µM.
`CCCC(NC(=O)[C@@H]1C[C@@H]2CN1C(=O)[C@H](C1CCCCC1)NC(=O)Cc1cccc(c1)OCCC(C)(C)O2)C(=O)C(N)=O` (some centres not stated) gave a Ki (NS3) of 0.22 µM and an AUC [3] of 0.3 µM·h.
`CCCC(NC(=O)[C@@H]1C[C@@H]2CN1C(=O)[C@H](C1CCCCC1)NC(=O)Cc1cccc(c1)OCCC(C)(C)O2)C(=O)C(=O)NCC(=O)NCc1ccccc1` (some centres not stated) showed a Ki (NS3) of 0.269 µM.
Compound `CCCC(NC(=O)[C@@H]1C[C@@H]2CN1C(=O)[C@H](C1CCCCC1)NC(=O)Cc1cccc(c1)OCCCO2)C(=O)C(=O)NCC(=O)O` (some centres not stated) has a Ki (NS3) of 7.4 µM.
Compound `CCCC(NC(=O)[C@@H]1C[C@@H]2CN1C(=O)[C@H](C1CCCCC1)NC(=O)Cc1cccc(c1)OCCCO2)C(=O)C(=O)NCC(=O)NCc1ccccc1` (some centres not stated) has a Ki (NS3) of 1.1 µM.
For `CCCC(NC(=O)[C@@H]1C[C@@H]2CN1C(=O)[C@H](C1Cc3ccccc3C1)NC(=O)Cc1cccc(c1)OCCC(C)(C)O2)C(=O)C(=O)NCC(=O)N[C@H](C(=O)N(C)C)c1ccccc1` (some centres not stated), the Ki (NS3) was 0.04 µM.
Compound `CCCC(NC(=O)[C@@H]1C[C@@H]2CN1C(=O)[C@H](C1CCCCC1)NC(=O)Cc1cccc(c1)OCCCO2)C(=O)C(=O)NCC(=O)N[C@H](C(=O)OC(C)(C)C)c1ccccc1` (some centres not stated) has a Ki (NS3) of 0.044 µM.
In the case of `CCCC(NC(=O)[C@@H]1C[C@@H]2CN1C(=O)[C@H](C1CCCCC1)NC(=O)Cc1cccc(c1)OCCCO2)C(=O)C(=O)NCC(=O)N[C@H](C(=O)O)c1ccccc1` (some centres not stated), the Ki (NS3) is reported as 0.01 µM.
`CCCC(NC(=O)[C@@H]1C[C@@H]2CN1C(=O)[C@H](C1CCCCC1)NC(=O)Cc1cccc(c1)OCCCO2)C(=O)C(=O)NC` (some centres not stated) gave a Ki (NS3) of 9.9 µM.
For `C=CCNC(=O)C(=O)C(CCC)NC(=O)[C@@H]1C[C@@H]2CN1C(=O)[C@H](C1CCCCC1)NC(=O)Cc1cccc(c1)OCCC(C)(C)O2` (some centres not stated), the Ki (NS3) was 0.53 µM, the IC50 (Hepatitis C virus) was 0.4 µM and the AUC [1] was 13.6 µM·h. The AUC [2] was 34.7 µM·h, the AUC [3] was 26.3 µM·h and the bioavailability [4] was 97%.
`CCCC(NC(=O)[C@@H]1C[C@@H]2CN1C(=O)[C@H](C(C)(C)C)NC(=O)Cc1cccc(c1)OCCC(C)(C)O2)C(=O)C(=O)NCC(=O)N[C@H](C(=O)N(C)C)c1ccccc1` (some centres not stated) gave a Ki (NS3) of 0.017 µM, an IC50 (Hepatitis C virus) of 0.2 µM and a Ratio Ki [5] of 306.
Compound `C=CCNC(=O)C(=O)C(CCC)NC(=O)[C@@H]1C[C@@H]2CN1C(=O)[C@H](C1CCCCC1)NC(=O)Cc1cccc(c1)OCCCO2` (some centres not stated) has a Ki (NS3) of 10 µM.
In the case of `CCCC(NC(=O)[C@@H]1C[C@@H]2CN1C(=O)[C@H](C1CCCCC1)NC(=O)Cc1cccc(c1)OCCCO2)C(=O)C(=O)O` (some centres not stated), the Ki (NS3) is reported as 6.1 µM.
`CCCC(NC(=O)[C@@H]1C[C@@H]2CN1C(=O)[C@H](C1CCCCC1)NC(=O)Cc1cccc(c1)OCCCO2)C(=O)C(=O)NCC(=O)OCc1ccccc1` (some centres not stated) showed a Ki (NS3) of 0.43 µM.
In the case of `CCC[C@@H](NC(=O)[C@@H]1C[C@@H]2CN1C(=O)[C@H](C1CCCCC1)NC(=O)Cc1cccc(c1)OCCCO2)C(=O)C(=O)NCC(=O)N[C@H](C(=O)N(C)C)c1ccccc1`, the Ki (NS3) is reported as 0.5 µM.
Work on `CCCC(NC(=O)[C@@H]1C[C@@H]2CN1C(=O)[C@H](C1CCCCC1)NC(=O)Cc1cccc(c1)OCCC(C)(C)O2)C(=O)C(=O)NCC(=O)N[C@H](C(=O)N(C)C)c1ccccc1` (some centres not stated) yielded a Ki (NS3) of 0.006 µM, an IC50 (Hepatitis C virus) of 0.13 µM and an AUC [1] of 2.2 µM·h. It also gave an AUC [2] of 16.5 µM·h, an AUC [3] of 0.46 µM·h and a bioavailability [4] of 2.1%. For the same compound, the Ratio Ki [5] was 107 and the bioavailability [6] was 77%.
